Compound activity as filed in PubChem BioAssay.
Arrestin-AP2 inh – human beta-arrestin and AP2 interaction inhibition; inhibition, % at 10 µM; hit rate 0.31% among 340,000; FITC-arrestin peptide / GST-AP2 beads, flow cytometry; AP2 beta2 appendage carries R879A mutation;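 active means inhibition above a set limit, near 3 SD of compounds lacking own fluorescence, cut at about 54% in these data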;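 further: plate controls were DMSO wells for no effect and 5 µM unlabelled arrestin peptide for full effect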
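System: GST-tagged AP2 beta2-adaptin appendage (R879A) on 4 µm glutathione beads / Reagent: FITC-arrestin peptide, 50 nM / Detection: HyperCyt-sampled flow cytometry, FL1 channel, ex 488/em 535 nm / Timing: 12 min plus 1 h, RT / Buffer or medium: PBS plus Tween 20 (0.05%) and BSA (0.1%)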
NALP3 yeast inh – NALP3 inhibition in yeast. Yeast reconstituted NLRP3/ASC/caspase-1, beta-gal luminescence, 24 h. inhibition, % at 10 µM. hit rate 0.39% among 330,000;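 active means inhibition of 50% or more; inactive means inhibition below 50%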;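 further: plate controls were induced DMSO wells for no effect and uninduced yeast grown without galactose for full effect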
PolyA inh – inhibitors of polyadenylation in S. cerevisiae | AID 1875 | hit rate 0.02% among 300,000 | activity score, % at 12 µM | S. cerevisiae SKY197-pL101 polyadenylation reporter, beta-gal luminescence; efflux-impaired pdr1/pdr3 knockout yeast; score 100 = 6 SD above DMSO;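 active means lowest replicate activity score at least 50, where 100 means six control SD above control mean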;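 further: yeast exposed to compound for 9 h at 30 °C; higher score means more reporter readthrough which indicates perturbed polyadenylation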
NALP1 inh – NALP1 inhibition; S. cerevisiae NALP1/ASC/caspase-1 growth, X-gal OD620, 72 h; inhibition, % at 10 µM; hit rate 0.61% among 280,000; AID 2071; in the data active means inhibition mostly above about 24%, no sharp cut-off; inactive means mostly below about 32%
DSG3 Ab inh – human desmoglein-3 autoantibody binding inhibition; P32926; binding (percent of control), % at 10 µM; hit rate 0.48% among 310,000; DSG3-coupled beads, scFv-anti-DSG3-GFP binding, flow cytometry; stronger effect = lower value; AID 588358;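 active means binding more than 3 SD below its plate's average and above zero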;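 further: hits lower antibody fragment binding to DSG3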
ALR H2O2 inh – blocks human ALR sulfhydryl oxidase activity; purified ALR, DTT oxidation, H2O2 HRP-luminol luminescence; inhibition, % (no concentration beside the values); hit rate 3.8% among 290,000;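 active means mean replicate inhibition above about 79%, with every replicate also reaching it, limit read from the data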
Target sequence (P55789 whole entry, looked up): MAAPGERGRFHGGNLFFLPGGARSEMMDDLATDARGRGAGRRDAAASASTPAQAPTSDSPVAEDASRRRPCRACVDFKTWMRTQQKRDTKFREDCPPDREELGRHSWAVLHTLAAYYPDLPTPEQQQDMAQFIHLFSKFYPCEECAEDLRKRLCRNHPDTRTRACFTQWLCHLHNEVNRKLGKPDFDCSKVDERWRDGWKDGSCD
NALP3 confirm – confirmation of NALP3 inhibitors in yeast; inhibition, % at 10 µM; AID 435006; hit rate 81% among 1,300; yeast expressing human NALP3, luminescence; shares compounds with NALP3 yeast inh; in the data active means inhibition above about 48%
Casp1-ASC yeast – caspase-1-ASC yeast counter-screen hit; shares compounds with NALP3 yeast inh; yeast expressing Caspase-1-ASC, luminescence counter screen; inhibition, % at 10 µM; hit rate 66% among 1,000; AID 488784
NALP3 yeast rt – retest-confirmed inhibitor of NALP3 in yeast; shares compounds with NALP3 yeast inh; yeast expressing human NALP3, luminescence read-out; inhibition, % at 10 µM; hit rate 53% among 1,000
* marks the source's active call; other numbers are inactive results; · = no result shown. The list is not random: actives were taken first. Their share in the collection is about 4.6%. Unless noted, no stated cut-off is given here; in the data, active means inhibition above about 50%; inactive means the rest.

SMILES	Arrestin-AP2 inh	NALP3 yeast inh	PolyA inh	NALP1 inh	DSG3 Ab inh	ALR H2O2 inh	NALP3 confirm	Casp1-ASC yeast	NALP3 yeast rt
COc1cccc(NC(=O)CSc2nnc(-c3ccoc3C)n2-c2ccccc2)c1	·	-5	-1	-7	·	1	·	·	·
CCCCN(C(=O)CC1CCCC1)c1c(N)n(Cc2ccccc2)c(=O)[nH]c1=O	·	·	·	·	104	·	·	·	·
CCN(CC)c1ccc2nc3ccc(N)cc3[n+](-c3ccccc3)c2c1	5	51*	·	·	101	·	51*	39	52*
COc1ccc(C)cc1NC(=O)C1CCN(S(=O)(=O)c2ccc3c(c2)C(C)(C)C(=O)N3C)CC1	5	80*	9	-3	97	-6	47	15	17
O=C(NNC(=S)Nc1ccc(Br)cc1)c1cccnc1	7	53*	11	0	107	70	50*	·	·
Cc1ccc2c(c1)C(=O)N1[C@H]3c4ccccc4OC[C@@H]3[C@H](c3ccccc3)[C@]1(C)C(=O)N2	-7	70*	·	·	93	4	83*	84*	73*
N#C/C(=C\c1ccc(F)c(Br)c1)C(=O)NC1CC1	-4	12	21	2	110	1	·	·	·
O=C(O)c1ccc(NC(=O)C(c2ccccc2)c2ccccc2)cc1	0	18	0	-3	95	-7	·	·	·
CCc1sc(C(=O)Nc2nccs2)cc1C	40	53*	-4	12	90	-3	72*	81*	70*
COc1ccc2nc(SCC(=O)NC3CCCC3)c(C)cc2c1	-17	58*	14	14	111	-12	71*	53*	49
O=C1/C(=C/c2ccccn2)SC(=S)N1c1ccc(O)cc1	9	70*	5	·	93	-6	75*	56*	49
Cc1ccc(S(=O)(=O)c2ccsc2NC(=O)c2ccccc2)cc1	11	·	·	·	88	·	·	·	·
CC(C)n1c(N2CCN(CC(=O)Nc3ccc4c(c3)OCCO4)CC2)nc2ccccc21	-9	8	14	7	101	-5	·	·	·
N#C/C(=N\Nc1ccc(Cl)cc1)C(N)=S	28	75*	-10	·	114	94*	90*	·	·
COc1ccc(OC)c(CN2CCN(C(=O)c3cccc(S(=O)(=O)N(C)c4ccccc4)c3)CC2)c1	·	·	·	·	106	·	·	·	·
O=C1C2C3C=CC(C3)C2C(=O)N1Nc1c(Cl)cc(Cl)cc1Cl (stereo unspecified)	0	4	20	4	98	0	·	·	·
CC1(C)c2ccccc2-n2c1cc1oc(=O)cc(O)c1c2=O	38	76*	-18	·	112	-4	80*	67*	72*
CCCN(CCC)c1nc(-c2ccccn2)nc2ccccc12	22	50*	-24	21	103	4	76*	·	·
Cc1ccc2nc(N3CCN(C(=O)CCC(=O)O)CC3)nc(-c3ccccc3)c2c1	6	10	-11	-2	93	11	·	·	·
Cc1cc(N)n2ncc(-c3cccc(Br)c3)c2n1	23	-18	·	12	112	-6	·	·	·
O=C(/C=C/c1ccccc1)Nc1ccc(CN2CCOCC2)cc1	-12	22	-11	22	97	26	·	·	·
Cc1cc(C(=O)Nc2ccc(Br)cn2)sc1C	-5	59*	·	·	105	8	61*	57*	56*
CC1CCCC(NC(=O)CCC(=O)N2CCOc3ccccc32)C1C (stereo unspecified)	8	13	0	7	·	-2	·	·	·
Cc1ccc(S(=O)(=O)CC(=O)Nc2nc(C(C)(C)C)cs2)cc1	-5	51*	10	4	98	12	73*	61*	49
COC(=O)Nc1ccc(SCC(=O)c2cccc([N+](=O)[O-])c2)cc1	-10	54*	-32	24	99	99*	63*	58*	41
SMILES	Arrestin-AP2 inh	NALP3 yeast inh	PolyA inh	NALP1 inh	DSG3 Ab inh	ALR H2O2 inh	NALP3 confirm	Casp1-ASC yeast	NALP3 yeast rt
COc1ccc(/C=C(/NC(=O)c2ccc(Br)o2)C(=O)Nc2cccc(C(=O)O)c2)cc1	·	·	·	·	100	·	·	·	·
COC(=O)c1sccc1NC(=O)c1ccc(Br)o1	-7	53*	-11	3	108	-20	38	34	46
O=C1CSC(c2ccccc2[N+](=O)[O-])N1c1ccc(O)cc1 (stereo unspecified)	16	21	-16	10	103	-16	·	·	·
CCCSc1nsc(NC(=O)Nc2ccc(F)cc2F)n1	9	51*	1	19	126	1	51*	23	36
C[C@@H]1CN([C@H](C)CO)C(=O)c2cc(-c3ccc(C(=O)N(C)C)cc3)cnc2O[C@@H]1CN(C)C(=O)c1cccnc1	·	·	·	·	104	·	·	·	·
COC(=O)CNc1cc(S(=O)(=O)N2CCCCC2)ccc1Oc1ccc(C(=O)OC)cc1	2	66*	-3	31	105	-4	70*	39	29
Cc1csc(SCC(=O)Nc2ccc(C)c(F)c2)n1	10	40	·	·	·	·	·	·	·
CCOc1ccc(CC(=O)N2CCN=C2SC)cc1	-9	5	7	6	103	-4	·	·	·
O=C(CC(=O)Nc1ccccc1[N+](=O)[O-])Nc1ccccc1[N+](=O)[O-]	-3	5	-8	-3	127	-9	·	·	·
CCC1=[N+](CC(=O)c2ccc(C)cc2)CCn2c(C)ccc21	5	14	-12	-2	97	·	·	·	·
CCc1sc(C(=O)N2CCc3ccccc32)cc1C	4	51*	-13	-4	105	7	34	·	·
CCOC(=O)c1c(NC(=O)CSc2nnc(C)o2)sc(C)c1C	18	52*	0	·	99	53	54*	48	34
Cc1ncc2c(n1)NC(=O)NC2	31	·	·	·	102	·	·	·	·
O=C(O)CSc1ncnc2nc[nH]c12	-5	10	·	-3	99	6	·	·	·
Cc1cccc(NC(=O)Nc2ccc(S(=O)(=O)Nc3onc(C)c3C)cc2)c1	-8	19	·	·	95	50	·	·	·
C=CCN1CC(=O)N2C(c3ccccc3)c3[nH]c4ccccc4c3C[C@H]2C1=O (stereo partly specified)	-6	-3	-6	30	105	-8	·	·	·
